PfM18AAP inh: PfM18AAP enzyme inhibition; recombinant PfM18AAP, H-Glu-NHMec fluorogenic cleavage; inhibition, % at 7.35 µM; 290,000 tested, 1.2% active; AID 1822;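 active = inhibition above the campaign mean inhibition over all tested compounds plus 3 SD, cut at about 28% in these data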;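 also: 0% = plate median of test compound wells and 100% = 2 mM ZnCl2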
m5-HT2A agonist: activates the mouse 5-HT2A serotonin receptor; P35363; CHO-K1 mHTR2A beta-arrestin complementation, luminescence; percent of 30 µM serotonin response; activation, % at 7.6 µM; 360,000 tested, 0.66% active; AID 624169;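 active = activation above a run cutoff, the mean activation of all tested compounds plus 3 SD, cut at about 14% in these data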;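 also: 0% = plate median of compound wells and 100% = 30 µM serotonin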
Arrestin-AP2 inh: inhibitors of human beta-arrestin and AP2 interaction. 340,000 tested, 0.31% active. inhibition, % at 10 µM. FITC-arrestin peptide / GST-AP2 beads, flow cytometry; AP2 beta2 appendage carries R879A mutation. AID 504490;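 active = inhibition above a set limit, near 3 SD of compounds lacking own fluorescence, cut at about 54% in these data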;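 also: plate controls were DMSO wells for no effect and 5 µM unlabelled arrestin peptide for full effect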
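System: GST-tagged AP2 beta2-adaptin appendage (R879A) on 4 µm glutathione beads / Reagent: FITC-arrestin peptide, 50 nM / Detection: HyperCyt-sampled flow cytometry, FL1 channel, ex 488/em 535 nm / Timing: 12 min plus 1 h, RT / Buffer or medium: PBS plus Tween 20 (0.05%) and BSA (0.1%)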
sPLA2-III inh: Blocks human group III sPLA2 activity. AID 743126. 370,000 tested, 0.56% active. Q9NZ20. inhibition, % at 12.2 µM. QFRET BODIPY PC-A2 liposome hydrolysis, fluorescence;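 active = inhibition above mean plus 3 SD of compounds lying within the high and low control bounds, cut at about 19% in these data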;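 also: 0% = median of test compound wells and 100% = no enzyme DMSO wells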
NRP1-CendR mod: NRP-1/CendR interaction modulation; AID 602438; inhibition, % at 25 µM; 360,000 tested, 0.85% active; O14786; FAM-RPARPAR peptide binding to NRP-1, fluorescence polarization;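 active = inhibition or corrected inhibition above about 18%, plus a signal ratio from 0.5 to 1.5, limit read from the data, passing the limit was not always enough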
Target sequence (O14786 whole entry, looked up): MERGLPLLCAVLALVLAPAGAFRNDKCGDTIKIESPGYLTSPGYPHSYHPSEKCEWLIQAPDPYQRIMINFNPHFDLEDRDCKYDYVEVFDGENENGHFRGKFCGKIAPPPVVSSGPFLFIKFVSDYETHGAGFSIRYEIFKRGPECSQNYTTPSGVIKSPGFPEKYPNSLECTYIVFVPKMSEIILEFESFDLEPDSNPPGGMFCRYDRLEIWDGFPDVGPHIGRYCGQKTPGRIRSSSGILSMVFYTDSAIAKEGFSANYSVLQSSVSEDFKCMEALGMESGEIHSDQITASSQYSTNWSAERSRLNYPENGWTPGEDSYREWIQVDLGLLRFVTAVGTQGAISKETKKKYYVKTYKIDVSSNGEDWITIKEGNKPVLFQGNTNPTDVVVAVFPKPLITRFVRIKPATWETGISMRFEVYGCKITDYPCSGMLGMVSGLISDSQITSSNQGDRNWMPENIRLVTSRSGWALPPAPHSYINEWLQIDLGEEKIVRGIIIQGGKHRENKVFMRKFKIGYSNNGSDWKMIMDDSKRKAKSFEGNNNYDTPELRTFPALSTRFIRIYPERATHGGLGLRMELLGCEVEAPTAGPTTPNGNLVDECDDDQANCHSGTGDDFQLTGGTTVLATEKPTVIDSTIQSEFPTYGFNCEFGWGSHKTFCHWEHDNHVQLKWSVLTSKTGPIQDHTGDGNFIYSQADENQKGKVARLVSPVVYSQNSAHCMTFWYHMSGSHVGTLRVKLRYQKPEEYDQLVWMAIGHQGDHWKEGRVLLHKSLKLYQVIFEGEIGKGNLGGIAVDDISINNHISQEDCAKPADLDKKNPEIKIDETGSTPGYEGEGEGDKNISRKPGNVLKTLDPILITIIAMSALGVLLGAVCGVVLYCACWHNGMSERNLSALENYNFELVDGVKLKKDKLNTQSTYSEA
Hep lipid drop: hepatic lipid droplet formation modulation | inhibition, % at 6.5 µM | AML12 mouse hepatocytes, oleate lipid droplets, BODIPY imaging | AID 1656 | 240,000 tested, 0.4% active;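 active = lipid droplet intensity inhibited by at least 50%, with more than 500 cells counted; inconclusive = wells with under 300 cells, treated as cytotoxic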
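System: AML12 hepatocytes (mouse). Probe or stimulus: oleic acid at 100 µM to induce lipid droplet formation. Times: overnight treatment with compound plus oleate. Detection: Image-based BODIPY and DAPI two-channel analysis. Evaluation: percent inhibition of filter-corrected integrated lipid droplet intensity per well.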
hGIII sPLA2 conf: human GIII-sPLA2 inhibition, confirmation. shares compounds with sPLA2-III inh. recombinant hGIII-sPLA2, BODIPY PC-A2 QFRET fluorescence. inhibition, % at 12.2 µM. 2,000 tested, 34% active. AID 743280;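 active = mean inhibition across triplicates above the hit cutoff set in the earlier primary screen, cut at about 19% in these data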;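 also: 0% = enzyme with DMSO and 100% = DMSO wells lacking enzyme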
535nm interf: 535nm fluorescence interference, HGIII-sPLA2 counter-screen; shares compounds with sPLA2-III inh; BODIPY FL product fluorescence interference, QFRET; inhibition, % at 12.2 µM; 2,000 tested, 8.5% active; AID 743282;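 active = average inhibition above the solvent-only control mean plus 3 SD, cut at about 6% in these data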;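 also: 0% = DMSO with substrate plus product and 100% = DMSO with substrate alone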
535nm interf DR: 535nm optical interference dose response, HGIII-sPLA2 counter-screen | IC50, µM | shares compounds with sPLA2-III inh | 240 tested, under 10 active | BODIPY FL product fluorescence interference, cell-free | AID 743455;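 active = IC50 at or below 10 µM; inactive = IC50 above 10 µM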
An asterisk follows results filed as active; ? = inconclusive; . = no result shown. A selection: hits, their analogues and other compounds. The true share with any hit is near 3.3%.

SMILES | PfM18AAP inh | m5-HT2A agonist | Arrestin-AP2 inh | sPLA2-III inh | NRP1-CendR mod | Hep lipid drop | hGIII sPLA2 conf | 535nm interf | others
CCn1c(CSCc2ccc(Cl)cc2)n[nH]c1=S | 14 | 6 | -14 | 19* | 21 | 17 | 26* | 3
C=CCn1c(CSCc2ccc(F)cc2)n[nH]c1=S | 15 | 9 | -6 | 15 | 8 | -1 | . | .
CCCCN(C=O)c1c(CC)nc2ccc(C(=O)NCCCN3CCCC3=O)cn12 | . | 2 | . | 12 | -4 | . | . | .
COC(=O)c1cccc(Cn2ccc3ccc(-c4ccc5ccn(C(=O)c6ccc(C)cc6)c5c4)cc32)c1 | . | . | . | 11 | . | . | . | .
S=C(NCc1ccco1)NCC(c1ccco1)N1CCCCC1 (configuration not stated) | -1 | -1 | 2 | 23* | -10 | -2 | 27* | -9
COC(=O)C1=C(C)N(CC(C)C)C(=S)NC1c1ccc(Cl)cc1 (configuration not stated) | . | . | . | 14 | . | . | . | .
COc1ccccc1/C=C/C=N/n1c(-c2cc(-c3ccccc3)n[nH]2)n[nH]c1=S | 17 | 1 | 0 | 21* | -4 | 14 | -26 | 9.5*
CC(C)(C)NC(=S)N1CCC2CC1c1cc(-c3ccc4c(c3)OCO4)ccc12 (configuration not stated) | . | 0 | . | 22* | 14 | . | 5 | -18
COc1ccc(NC(=S)NNC(=O)C2CC2c2ccc(C)cc2)cc1 (configuration not stated) | 8 | 0 | 9 | 21* | 1 | -5 | 22* | -1
COC(=O)CC#C[C@H](C)[C@@H](NS(=O)(=O)c1ccc([N+](=O)[O-])cc1)C(C)(C)C | . | . | . | 1 | . | . | . | .
COc1ccc(-n2c(COc3ccc(C)cc3)n[nH]c2=S)cc1 | 4 | 8 | -9 | 15 | -10 | -7 | . | .
O=C(NNC(=S)Nc1ccc(F)cc1)C1CC1c1ccc(Cl)cc1 (configuration not stated) | 4 | -8 | 17 | 20* | -5 | . | 35* | 0 | 535nm interf DR=>122
COc1cccc(/C=N/NC(=O)C(=O)Nc2ccccc2OC(F)(F)C(F)F)c1 | 11 | -4 | -5 | 21* | -8 | -17 | 5 | -4
O=C1NC[C@H](CCCCN2C[C@H](Cc3ccc(O)cc3)N(Cc3ccccc3)C(=O)C2=O)N(CC2CCCCC2)C1=O | . | 5 | . | -10 | -9 | . | . | .
COc1ccc(-n2c(COc3ccccc3)n[nH]c2=S)cc1 | 17 | 1 | -8 | 21* | 16 | -12 | 23* | 2
COc1cccc(N2CCN(CC(=O)NCc3c(F)cccc3F)CC2)c1 | . | . | . | 5 | . | . | . | .
COc1cc(/C=N/n2c(COc3ccccc3)n[nH]c2=S)cc(OC)c1OC(C)=O | 26 | 0 | -23 | 24* | 0 | -5 | 17 | -2
Cc1ccc(-n2c(COc3ccccc3)n[nH]c2=S)cc1 | 13 | 4 | -3 | 5 | 8 | 36 | . | .
Oc1c(CN2CCCCC2)ccc2cccnc12 | . | 5 | 42 | 21* | 4 | . | 1 | -44
CCn1c(CSCc2ccc(C)cc2)n[nH]c1=S | 9 | 4 | -5 | 30* | -8 | 4 | 25* | 3
COc1cc(CNCc2cccs2)ccc1OCc1ccccc1 | 2 | -3 | 1 | -20 | -14 | . | . | .
Cc1ccc(C)c(-n2c3nc(=O)[nH]c(=O)c-3cc3cc([N+](=O)[O-])ccc32)c1 | 15 | 1 | 21 | 7 | -47 | ? | . | .
COc1ccc(OC)c2sc(NNC(=O)C3COc4ccccc4O3)nc12 (configuration not stated) | 14 | 7 | -19 | 21* | -2 | -13 | 15 | -2
Cc1cccc(-n2c3nc(=O)[nH]c(=O)c-3cc3cc([N+](=O)[O-])ccc32)c1 | 26 | 4 | -4 | 25* | -60 | 1 | 20* | 6.6*
Cc1ccc(NC(=S)NNC(=O)C2CC2c2ccc(C)cc2)cc1 (configuration not stated) | -3 | -3 | 10 | 15 | -3 | -14 | . | .
SMILES | PfM18AAP inh | m5-HT2A agonist | Arrestin-AP2 inh | sPLA2-III inh | NRP1-CendR mod | Hep lipid drop | hGIII sPLA2 conf | 535nm interf | others
Cc1cc(C)c2sc(NNC(=O)C3COc4ccccc4O3)nc2c1 (configuration not stated) | 15 | -8 | -2 | 28* | -6 | -6 | 31* | 1 | 535nm interf DR=>122
Cc1cc(C(=O)NNC(=S)NC2CCCCC2)cs1 | 9 | 7 | 16 | 25* | 8 | -2 | 37* | 2 | 535nm interf DR=>122
COc1ccc(NC(=O)C(=O)N/N=C/c2cccnc2)c(OC)c1 | -10 | 2 | 33 | 20* | 3 | . | 4 | -7
S=c1[nH]nc(COc2ccccc2)n1-c1ccc(Cl)cc1 | . | 2 | -9 | 22* | 16 | . | 33* | -1 | 535nm interf DR=>122
O=C(NNC(=S)NC1CCCCC1)c1ccccc1O | 19 | 2 | 5 | 44* | 12 | 12 | 44* | 0 | 535nm interf DR=>122
COc1ccc(NC(=O)/C(C#N)=C/c2cccnc2)c(OC)c1 | 8 | 3 | -6 | -4 | -7 | 12 | . | .
CCOc1ccc(/C=N/n2c(COc3ccccc3)n[nH]c2=S)cc1OC | 28 | -5 | -2 | 11 | 15 | -5 | . | .
CC(=O)c1sc(NC(=O)C2COc3ccccc3O2)nc1C (configuration not stated) | 6 | 6 | 7 | 4 | -7 | -14 | . | .
O=C(NNC(=S)NC1CCCCC1)c1cccs1 | 10 | -1 | 7 | 12 | -6 | -15 | . | .
COc1ccc(N2c3ccccc3CN(Cc3ccccc3)CC2Cc2cc(OC)c(OC)c(OC)c2)cc1 (configuration not stated) | . | 1 | . | 2 | 7 | . | . | .
CCOC(=O)[C@@]12CCC3=C1N(CCC3)C(=O)[C@H](CC(=O)NCCCN1CCCC1=O)C2 | . | . | . | 4 | . | . | . | .
S=c1[nH]nc2ccc3ccccc3n12 | . | 3 | . | 26* | 0 | . | 23* | 0
CCN(C(=O)[C@@H](C1CC1)[C@@H](O)c1ccc(Cl)cc1)c1ccccc1 | . | . | . | -5 | . | . | . | .
Cc1ccc(C2CC2C(=O)NNC(=S)Nc2cccc(Cl)c2)cc1 (configuration not stated) | -6 | -6 | 4 | 23* | -4 | -4 | -9 | 10.0*
COc1cc(CNC23CC4CC(CC(C4)C2)C3)ccc1OCc1ccccc1 | 3 | -8 | -2 | 22* | 9 | 13 | -8 | -33
CC(=O)c1cc(-c2ccc3nonc3c2)c(=O)n2c1CCC2 | . | . | . | 3 | . | . | . | .

Source: PubChem
